The text below walks through data of ChEMBL document CHEMBL3352678, “Synthesis and acetylcholinesterase inhibitory activity of Mannich base derivatives flavokawain B” (Bioorg Med Chem Lett, 2014).

Usually logD stands for the decadic logarithm of the distribution of all forms, ionised or not, between an organic phase and buffer at a given pH. What is called IC50 is the concentration at which inhibition is half-maximal. For orientation: Ki means a measure of affinity in units of concentration, obtained from inhibition or displacement. Low readings indicate tighter binding, high ones weaker binding.

The nature of series [1]: Octanol-buffer partition coefficient, log p of the compound at pH 7.4 for 24 hrs by shake flask method. The format is physicochemical. The procedure, abridged: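 Partitioning between n-octanol and buffer at pH 7.4 by the classical shake-flask method. Compound in each phase quantified by reverse-phase HPLC. log P calculated from the phase distribution.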
For series [2], the target named is T1, Acetylcholinesterase (Rattus norvegicus, UniProt P37136).
T1 sequence (P37136 whole entry): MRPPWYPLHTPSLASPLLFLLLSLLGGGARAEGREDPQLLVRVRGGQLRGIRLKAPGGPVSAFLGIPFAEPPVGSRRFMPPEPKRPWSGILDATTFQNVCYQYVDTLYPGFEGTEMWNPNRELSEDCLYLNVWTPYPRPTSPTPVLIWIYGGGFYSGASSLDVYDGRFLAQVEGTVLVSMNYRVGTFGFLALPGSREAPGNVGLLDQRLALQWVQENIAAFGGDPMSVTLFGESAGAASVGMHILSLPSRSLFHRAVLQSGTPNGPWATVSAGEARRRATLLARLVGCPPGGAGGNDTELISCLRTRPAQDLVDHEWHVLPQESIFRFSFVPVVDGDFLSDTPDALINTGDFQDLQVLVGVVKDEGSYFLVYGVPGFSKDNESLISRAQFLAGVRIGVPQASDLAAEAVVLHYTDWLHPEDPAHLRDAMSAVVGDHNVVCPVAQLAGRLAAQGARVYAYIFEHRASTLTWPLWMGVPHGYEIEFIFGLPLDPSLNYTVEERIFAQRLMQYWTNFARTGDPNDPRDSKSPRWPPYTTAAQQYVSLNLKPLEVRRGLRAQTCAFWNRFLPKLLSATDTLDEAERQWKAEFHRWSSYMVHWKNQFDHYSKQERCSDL
As to the kind of experiment: Inhibition of Sprague-Dawley rat brain AChE using acetylthiocholin iodide as substrate preincubated for 25 mins by Ellman's/UV-vis spectroscopy analysis. The procedure, abridged: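 Modified Ellman's method. Inhibition ratio was calculated from absorbance of the AChE-catalysed reaction product. IC50 was taken as the concentration causing 50% loss of enzyme activity.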

The target of series [3] is T1, Acetylcholinesterase. As to the kind of experiment: Inhibition of Sprague-Dawley rat brain AChE by Michaelis-Menten equation. Put shortly:
(§1)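 Kinetic analysis: Km and vmax were determined at several inhibitor concentrations. Ki for the free enzyme came from a linear replot of slope against inhibitor concentration. Ki′ for the enzyme–substrate complex came from a linear replot of intercept against inhibitor concentration.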

For series [4], the target named is T1, Acetylcholinesterase. As to the kind of experiment: Inhibition of Sprague-Dawley rat brain AChE using acetylthiocholin iodide as substrate by Michaelis-Menten equation. The procedure, abridged: as §1

Compound `CCN(CC)Cc1c(OC)cc(OC)c(C(=O)/C=C/c2ccccc2)c1O` came in with a logD at 24 h in series [1] of 1.69. Further, the IC50 on Acetylcholinesterase [2] was determined as 15.1 µM.
Consider `COc1cc(OC)c(C(=O)/C=C/c2ccccc2)c(O)c1CN(C)C`, for which the logD at 24 h in series [1] was found to be 1.61. The same compound had an IC50 on Acetylcholinesterase [2] of 18.8 µM.
Taken in the same sequence, the figures for `COc1cc(OC)c(C(=O)/C=C/c2ccccc2)c(O)c1CN1CCN(C)CC1` were 1.58 and 12.4 µM.
In the case of `COc1cc(OC)c(C(=O)/C=C/c2ccccc2)c(O)c1CN1CCCCC1`, the Ki is 2.75 µM on Acetylcholinesterase [3] and 4.58 µM at Acetylcholinesterase [4]. This compound also registered a logD at 24 h in series [1] of 1.75. At Acetylcholinesterase [2], this compound gave a 50% inhibitory concentration (IC50) of 4.15 µM.
The compound `CCCN(CCC)Cc1c(OC)cc(OC)c(C(=O)/C=C/c2ccccc2)c1O` registered a logD at 24 h in series [1] of 1.77. Further, the IC50 at Acetylcholinesterase [2] was 54.8 µM.
Taken in the same sequence, the figures for `COc1cc(OC)c(C(=O)/C=C/c2ccccc2)c(O)c1CN1CCCC1` were 1.74 and 16.1 µM.
In turn, `COc1cc(OC)c(C(=O)/C=C/c2ccccc2)c(O)c1CN1CCOCC1` displayed a logD at 24 h in series [1] of 1.63. Also, on Acetylcholinesterase [2], the IC50 was found to be 265 µM.
